Data: PMC8212730 (Clinical and Translational Science, 2021)
Read-outs that look alike come from different tables or passages of the source.

What was measured:
CYP2C8 = settings: cited from earlier work
[1] = single dose 500 mg; cited from earlier work
human CYP3A4 = settings: cited from earlier work
[2] = tested on: corrected QT interval (QTcF); experiment: Concentration-corrected QT; assay type: in vivo, human
Summary of the method: (§1)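 Patients on ivosidenib 500 mg q.d. had triplicate ECGs with time-matched plasma samples, pooled with two other phase I studies (solid tumours, healthy volunteers): 171 patients, 1203 measurements. Plasma drug was measured by LC-MS/MS. A linear mixed-effects model had population intercept and slope with bivariate-normal between-subject variability. Covariates were selected stepwise (likelihood ratio, 0.05). ΔQTcF and 90% CI were predicted at geometric mean Cmax. Fridericia and Bazett corrections were compared.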

[3] = Concentration-corrected QT; assay type: in vivo, human; settings: human, plasma, oral, 500 mg
Summary of the method: as §1

[4] = cited from earlier work; for Median time to maximal concentration range: across dose range
[5] = human plasma; ref not given; cited from earlier work
mIDH1 R/R AML = settings: 500 mg q.d., cited from earlier work
CYP2B6 = settings: cited from earlier work
[6] = Final population PK model of ivosidenib; assay type: in vivo, human
[7] = patients with AML after multiple doses of ivosidenib; PBPK model; cited from earlier work
R/R AML = experiment: Exposure-efficacy analysis; assay type: in vivo, human
Summary of the method: (§2)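 Plasma drug was measured by LC-MS/MS (ranges 1–1000 and 50–50,000 ng/ml). Data were fitted with a two-compartment population PK model with first-order absorption and elimination. Individual empirical Bayes estimates gave steady-state AUC per patient from the nominal q.d. dose. AUCss was related to CR, CR/CRh, overall response and non-CR/CRh response by logistic regression and Kaplan-Meier plots.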

[8] = Exposure-efficacy analysis; assay type: in vivo, human; settings: human, plasma, oral, AUCss range of quartile
Summary of the method: as §2

Exposure-safety analysis = assay type: in vivo, human
[9] = healthy participants; strong CYP3A4 inhibitor itraconazole; cited from earlier work
CYP2C9 = settings: in vitro; cited from earlier work
[10] = final population PK model, derived from steady-state parameters and fold changes
[11] = final population PK model, single dose to steady state

- Dose proportionality of exposure ([6]; 100 mg b.i.d. and 300-1200 mg q.d.): slightly less than dose proportional
- Predicted Cmax in the typical patient ([6]; 500 mg q.d., steady state, albumin 37 g/L, weight 74.2 kg, no CYP3A4 inhibitor): 4827 ng/mL
- Reduction in ivosidenib CL/F ([6]; concomitant fluconazole): 41%
- Reduction in ivosidenib CL/F ([6]; concomitant posaconazole): 35%
- Reduction in ivosidenib CL/F ([6]; concomitant voriconazole): 36%
- Effect of concomitant pantoprazole or famotidine on CL/F ([6]; covariate analysis): did not affect
- Impact of mild CYP3A4 inhibitors ([6]; covariate analysis): minimal
- Correlation between CL/F and hepatic function indicators ([6]; covariate analysis, patients with mild hepatic impairment): no correlation
- Albumin ratio-CL/F exponent ([6]; final population PK model): 0.99
- Albumin ratio-Vc/F exponent ([6]; final population PK model): 1.1
- Baseline albumin-Vc/F exponent ([6]; final population PK model): 0.73
- Decrease in relative bioavailability from single dose to steady state ([6]; final population PK model): 2 fold
- Fold change in CL with mild CYP3A inhibitors ([6]; final population PK model): 1.04
- Fold change in CL with other moderate/strong CYP3A inhibitors ([6]; final population PK model): 0.92
- Increase in exposure with a doubling of dose ([6]; final population PK model): ~ 40%
- Steady-state Q/F ([6]; final population PK model): 15.8 L/h
- Steady-state Vc/F ([6]; final population PK model): 234 L
- Steady-state Vp/F ([6]; final population PK model): 151 L
- Tlag (zero-order release duration, lag-time) ([6]; final population PK model): 0.27 h
- ka (first-order absorption rate constant) ([6]; final population PK model): 1.38 h⁻¹
- Fold change in CL with fluconazole ([6]; final population PK model, concomitant fluconazole): 0.59
- Fold change in CL with posaconazole ([6]; final population PK model, concomitant posaconazole): 0.65
- Fold change in CL with voriconazole ([6]; final population PK model, concomitant voriconazole): 0.64
- First-dose CL/F [6, 10]: 1.63 L/h
- First-dose Q/F [6, 10]: 4.8 L/h
- First-dose Vc/F [6, 10]: 71 L
- First-dose Vp/F [6, 10]: 46 L
- Steady-state CL/F ([6]; final population PK model, oral, patients with mIDH1 advanced hematologic malignancies): 5.39 L/h
- Steady-state fold change in CL [6, 11]: 1.66
- Steady-state fold change in Frel [6, 11]: 0.5
- Effect of time-varying albumin changes on plasma exposure ([6]; human, in vivo): less than 20%
- Increase in AUCss ([6]; moderate/strong CYP3A4 inhibitors): 60%
- AUC ([8]; AUCss quartile 1, 51 patients): 40.9 to 93.1 µg·h/mL
- AUC ([8]; AUCss quartile 2, 50 patients): 93.4 to 122 µg·h/mL
- AUC ([8]; AUCss quartile 3, 50 patients): 124 to 170 µg·h/mL
- AUC ([8]; AUCss quartile 4, 50 patients): 171 to 361 µg·h/mL
SMILES: N#Cc1ccnc(N2C(=O)CC[C@H]2C(=O)N(c2cncc(F)c2)[C@H](C(=O)NC2CC(F)(F)C2)c2ccccc2Cl)c1 [ivosidenib]
- Contribution to metabolism of ivosidenib (CYP2C8): minor contributions
- Inducer status (CYP2C8; in vitro): may also be an inducer
- Effect of mild/moderate hepatic impairment on ivosidenib exposure [1]: did not lead to clinically relevant changes in ivosidenib exposure
- Contribution to metabolism of ivosidenib (human CYP3A4; CYP3A4): major metabolism pathway
- Inducer status (human CYP3A4; in vitro, human CYP3A4): inducer
- Substrate status (human CYP3A4; in vitro, human CYP3A4): substrate
- Predicted ΔQTcF ([2]; at 6551 ng/ml, geometric mean Cmax for 500 mg q.d.): 17.2 ms
- Relationship between ΔQTcF and ivosidenib concentration ([2]; in vivo): significant direct relationship
- Increase of ΔQTcF with plasma ivosidenib concentration (slope) ([2]; linear mixed-effects model): 0.00258 msec/(ng/ml)
- Cmax [3]: 6550 ng/mL
- Half-life ([4]; after a single dose): 72 to 138 h
- Time to steady state ([4]; daily dosing): ≤ 14 days
- Median time to maximal concentration range ([4]; multiple dosing): 1.9 to 4.0 h
- Median time to maximal concentration range ([4]; single dose administration): 2.4 to 5.5 h
- Protein bound [5]: ~ 90%
- Rate of CR plus CRh (mIDH1 R/R AML; 174 patients with mIDH1 R/R AML): 32.8%
- Median duration of CR/CRh (mIDH1 R/R AML): 8.2 months
- Median time to CR/CRh response (mIDH1 R/R AML): 2 months
- Contribution to metabolism of ivosidenib (CYP2B6): minor contributions
- Inducer status (CYP2B6; in vitro): may also be an inducer
- Wt-Vc/F exponent ([6]; final population PK model, baseline body weight): 0.92
- Predicted change in plasma AUC in the presence of itraconazole [7]: 1.44 fold
- Incidence of CR (complete remission) (R/R AML; AUCss quartile 1): 11 (22%) n
- Incidence of CR/CRh (R/R AML; AUCss quartile 1): 17 (33%) n
- Incidence of OR (overall response) (R/R AML; AUCss quartile 1): 20 (39%) n
- Incidence of CR (complete remission) (R/R AML; AUCss quartile 2): 12 (24%) n
- Incidence of CR/CRh (R/R AML; AUCss quartile 2): 15 (30%) n
- Incidence of OR (overall response) (R/R AML; AUCss quartile 2): 18 (36%) n
- Incidence of CR (complete remission) (R/R AML; AUCss quartile 3): 9 (18%) n
- Incidence of CR/CRh (R/R AML; AUCss quartile 3): 12 (24%) n
- Incidence of OR (overall response) (R/R AML; AUCss quartile 3): 18 (36%) n
- Incidence of CR (complete remission) (R/R AML; AUCss quartile 4): 11 (22%) n
- Incidence of CR/CRh (R/R AML; AUCss quartile 4): 15 (30%) n
- Incidence of OR (overall response) (R/R AML; AUCss quartile 4): 19 (38%) n
- Association between nominal AUCss and probability of clinical response (R/R AML; logistic regression): minimal
- Patients with OR (R/R AML; of 201 patients with R/R AML): 75 patients
- Patients with non-CR/CRh response (R/R AML; of 201 patients with R/R AML): 16 patients
- Incidence of new or worsening all grade ALT (Exposure-safety analysis; 253 patients): 15%
- Association between incidence of events for all safety end points and AUCss (Exposure-safety analysis; logistic regression): no association
- Change in plasma AUC with itraconazole [9]: 1.69 fold
- Inducer status (CYP2C9): may also be an inducer
